Data: PubChem BioAssay AID504383 (The Scripps Research Institute Molecular Screening Center, 2011)
About 1,200 (48%) of roughly 2,500 compounds were called active.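 How the source made its calls: active means mean activation above the low control average plus 3 SD, as set in the primary screen (cut at about 12% in these data); inactive means the rest.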 So high a share suggests a set chosen from earlier hits. The list shows a part of the results.

Molecular target: Troponin I, cardiac muscle (Homo sapiens) + Troponin T, cardiac muscle (Homo sapiens) + Troponin C, slow skeletal and cardiac muscles (Homo sapiens) (UniProt P19429+P45379+P63316)
Assay: calcium sensitizers of cardiac thin filaments – biochemical, IANBD-TnC fluorescence, triplicate, confirmation (AID 504383);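 further: 0% = DMSO at 0.472 mM calcium and 100% = DMSO at 2.9 mM calcium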
Details: IANBD-labeled cardiac RTF, Ca2+ sensitivity fluorescence; at 7.2 µM; hits give high values; scaled from EC20 to saturating calcium; tested at EC20 calcium, 0.472 mM
How it was run: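 System: Labelled thin filament complex | Technique: Filament fluorescence intensity | Benchmarks: Low control EC20 calcium, high control EC100 calcium | Timing: 15 min at 25 °C | Compound dosing: One dose, 7.2 µM nominal | Probe or stimulus: Ca2+ 0.472 mM, EC20 level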

Row | Structure (SMILES) | activation
1 | O=C(/C=C/c1ccccc1[N+](=O)[O-])Nc1cccnc1 | 5.57% (inactive)
2 | COc1ccc2c(c1)cc(C(=O)N[C@@H](CCSC)C(=O)N1CCC[C@H]1C(=O)O)n2C | 20.4% (active)
3 | O=C(c1ccccc1)c1ccccc1C(=O)c1ccccc1 | 12.7% (active)
4 | CC1C/C(=C/c2cccn2C)C(=O)/C(=C/c2cccn2C)C1 (centres undefined) | 11.4% (inactive)
5 | CCN(CC(=O)Nc1c(F)cccc1F)C(=O)CNC(=O)COc1ccccc1 | -0.22% (inactive)
6 | Cn1nc([N+](=O)[O-])c(C(C#N)c2ccccn2)c(Cl)c1=O (centres undefined) | 8.7% (inactive)
7 | COC(=O)c1sccc1NC(=O)CSCC(=O)O | 0.67% (inactive)
8 | N#C/C(=C/c1ccc(-c2ccccc2)o1)c1nc(-c2cccs2)cs1 | 105% (active)
9 | CN(C)c1ccc(/C=C/C(=O)c2c(O)c3ccccc3oc2=O)cc1 | 12.3% (active)
10 | O=C(c1ccco1)N1CCN(c2ncnc3c(-c4ccc(Cl)cc4)nsc23)CC1 | 112% (active)
11 | Nc1c(C(=O)Nc2ccc(S(=O)(=O)N3CCCC3)cc2)sc2nc3ccc(OC(F)(F)F)cc3cc12 | 11.7% (active)
12 | N#CC(C(=O)NCc1ccccc1)c1nc2ccccc2nc1N1CCCC1 (centres undefined) | -1.52% (inactive)
13 | COc1ccc(S(=O)(=O)N(CC(C)C)C2CCS(=O)(=O)C2)cc1OC (centres undefined) | 17.1% (active)
14 | O=C(Nn1cnnc1)c1cc([N+](=O)[O-])cc([N+](=O)[O-])c1 | 11.3% (inactive)
15 | Cn1c(C(=O)NCCCN2CCCCCC2)cc2c(=O)n(C)c3ccccc3c21 | 18.9% (active)
16 | O=C(NCCc1ccc(F)cc1)c1cccc2c1C(=O)c1ccc(N3CCC(Cc4ccccc4)CC3)cc1S2(=O)=O | 107% (active)
17 | Cc1ccc(Cn2nc(C)c(NC(=O)C3(C)CC3(Br)Br)c2C)cc1 (centres undefined) | 17.1% (active)
18 | O=C(Nc1ccccc1-c1ccccc1)c1ccc(Cl)c([N+](=O)[O-])c1 | 48.5% (active)
19 | CNc1ccccc1C(C)(C)c1cc(C)[nH]n1 | 28.3% (active)
20 | CCCN1C(=O)c2cccc3c(N4CCCCC4)ccc(c23)C1=O | 6.04% (inactive)
21 | Cc1cc2oc3ccc(NCCCn4ccnc4)cc3c(=O)c2cc1C | 1.5% (inactive)
22 | CCOC(=O)C(=O)Nc1nnc(COc2ccccc2)s1 | 9.76% (inactive)
23 | Fc1ccc(-c2[nH]ncc2CN(CC2CCC2)CC2CCCO2)c(F)c1 (centres undefined) | 46.1% (active)
24 | Cc1ccc(N2C(=O)[C@@H]3[C@H](C2=O)C2CCCN2[C@@H]3C(=O)c2ccccc2)cc1 (some centres undefined) | 290% (active)

Row | Structure (SMILES) | activation
25 | O=C(NC(=S)Nc1ccc2oc(=O)ccc2c1)c1ccco1 | 90.7% (active)
26 | CCNC(=S)NNC(=O)CCn1cc(C)cn1 | 6.76% (inactive)
27 | CN1CCC/C1=C1/C(=O)N(c2ccccc2)N=C1NC(=O)Nc1cccc(Cl)c1 | -1.33% (inactive)
28 | CCNc1cccc2c1C(=O)N(C)C2=O | 1.44% (inactive)
29 | O=C(C1=NN[C@@H]2C(=O)N(c3ccccc3C(F)(F)F)C(=O)[C@H]12)c1ccc2ccccc2n1 | 60.7% (active)
30 | Clc1ccccc1N=Nc1ccccn1 | 9.89% (inactive)
31 | COc1ccc(NC(=O)CS(=O)(=O)c2cccc(Cl)c2)cc1 | 6.14% (inactive)
32 | Cc1cccc(OCc2nn[nH]n2)c1C | 9.03% (inactive)
33 | Cc1ccc[n+](-c2nc3ccccc3nc2[N-]S(=O)(=O)c2ccccc2)c1 | 55.5% (active)
34 | Cc1ccsc1C1C=C(c2cccc(Br)c2)Nc2ncnn21 (centres undefined) | 1.58% (inactive)
35 | O=C(C1CCN(Cc2ccc(OCc3ccccc3)cc2)CC1)N1CCCC1 | -1.48% (inactive)
36 | CCOC(=O)c1c(-c2ccccc2)csc1NC(=O)/C(C#N)=C/c1ccc(O)c(OC)c1 | 23.8% (active)
37 | COC1C(CO)OC(n2c3c(Cl)cccc3c3c4c(c5c6cccc(Cl)c6[nH]c5c32)C(=O)NC4=O)C(O)C1O (centres undefined) | 2.74% (inactive)
38 | O=C(N/N=C/c1sc2ccccc2c1O)c1ccccc1 | 66.7% (active)
39 | COCCNC(=O)[C@H]1C[C@@H]1[C@H](NP(=O)(c1ccccc1)c1ccccc1)c1ccccc1 | 3770% (active)
40 | COc1ccc2[nH]c(C)c(CCN(Cc3cccs3)C(=S)Nc3ccc(F)cc3)c2c1 | 12.4% (active)
41 | COCCCN(C(=O)c1cccnc1SC)c1c(N)n(Cc2ccccc2)c(=O)[nH]c1=O | 48.1% (active)
42 | CC(=O)Nc1sc2c(c1-c1nc3ccccc3s1)CCN(C(C)C)C2 | 10.5% (inactive)
43 | C/C=C/c1ccc(OCCCNCC(C)O)c(OC)c1 (centres undefined) | 663% (active)
44 | CS(=O)(=O)c1ccc(C(=O)OCC(=O)Nc2cccnc2Cl)cc1[N+](=O)[O-] | 13.1% (active)
45 | Cc1ccc(-n2c(C)n[nH]c2=S)cc1 | 6.67% (inactive)
46 | O=c1c(-c2ccc(O)cc2O)coc2cc(O)cc(O)c12 | 8.85% (inactive)
47 | Cc1ccc(CC2C(=O)N(c3ccc(C)cc3)C(=O)C2C)cc1 (centres undefined) | 7.76% (inactive)
48 | N#CCC(=O)N/N=C/c1ccc(N2N=C(c3ccccc3)CC2c2ccccc2)cc1 (centres undefined) | 8.4% (inactive)

Row | Structure (SMILES) | activation
49 | CC(=O)c1ccc(NC(=O)C2CCCN(S(=O)(=O)c3c(C)[nH]c(=O)[nH]c3=O)C2)cc1 (centres undefined) | 58.6% (active)
50 | COC(=O)C1CSc2[nH]c(=O)sc2C1c1ccccc1 (centres undefined) | 8.86% (inactive)
51 | O=S(=O)(Nc1nc2ccccc2nc1N1CCN(c2ccccn2)CC1)c1ccc(Cl)cc1 | 0.27% (inactive)
52 | O=c1oc2cc(O)ccc2cc1-c1nc2c(s1)CCc1ccccc1-2 | 7.71% (inactive)
53 | O=C(NCc1cccc(C(F)(F)F)c1)c1cccc(S(=O)(=O)NCc2ccccc2)c1 | 7.34% (inactive)
54 | COc1ccc(OC)c(NC(=O)c2cc(S(=O)(=O)N(C)C)ccc2N2CCCC2)c1 | 7.08% (inactive)
55 | COc1ccc(CN2CCC(=O)N([C@H](CO)c3ccccc3)CC2)cc1 | 21.1% (active)
56 | CN(C)CCNC(=O)c1c(CSc2ccc(Cl)cc2)noc1C(=O)NCc1ccccc1 | 13.1% (active)
57 | CCCOc1ccc(C2C(C(=O)/C=C/c3ccco3)=C(O)C(=O)N2CCN2CCOCC2)cc1OC (centres undefined) | 14% (active)
58 | Cc1ccc(S(=O)(=O)c2c(N)n(Cc3ccco3)c3nc4ccccc4nc23)cc1 | 8.53% (inactive)
59 | CN1/C(=C\C=C(/C#N)C(=O)Nc2ccccc2F)C(C)(C)c2ccccc21 | 5.14% (inactive)
60 | N#CC1=C(N)OC2=C(CC/C2=C\c2ccccc2)C1c1ccccc1 (centres undefined) | 36.3% (active)
61 | CC(=O)N1CCCc2cc(S(=O)(=O)N3CCCC(C(=O)Nc4cccc(C)c4)C3)ccc21 (centres undefined) | 8.68% (inactive)
62 | CCN1/C(=C/c2ccc3cc(C)ccc3[n+]2CC)Sc2cc(C)ccc21 | 2.46% (inactive)
63 | Cc1ccc(Cn2c(O)c(N=NC(=S)Nc3ccccc3F)c3cc(S(=O)(=O)N4CCOCC4)ccc32)cc1 | 17.5% (active)
64 | COc1cc(OC)c(C2N(c3ccc(Cl)c(Cl)c3)C(=O)C3CCCN32)cc1OC (centres undefined) | -2.98% (inactive)
65 | CCOC(=O)C1=C(C)N=c2s/c(=C\c3ccc(OCC(=O)O)cc3)c(=O)n2C1c1ccc(Cl)cc1 (centres undefined) | 14.5% (active)
66 | CCC(=O)N1CCC2(CC1)Oc1ccc(Cl)cc1C(=O)C21CC(c2cccnc2)=NO1 (centres undefined) | 19.6% (active)
67 | COc1ccc(/C=C/C(=O)NC(=S)Nc2ccc(C(=O)O)cc2)cc1 | 55.3% (active)
68 | COc1ccc(CCNC(=O)C2CC(c3c(Cl)cccc3Cl)=NO2)cc1 (centres undefined) | 7.74% (inactive)
69 | O=C1NC(=NCc2ccccc2)S/C1=C\c1ccccc1 | 50.1% (active)
70 | CCN(CC)c1ccc(/C=C(/C#N)c2nc3ccccc3[nH]2)c(OC(C)C)c1 | 127% (active)
71 | CCC1(C)COC(c2ccc(OC)c(OC)c2)OC1 (centres undefined) | 1.48% (inactive)
72 | CCc1ccc(/C=C2/C(=O)N(C)C(=S)N2CC(=O)OC)s1 | 11.7% (active)

Row | Structure (SMILES) | activation
73 | COC(=O)N/N=C/c1cccnc1 | 2.85% (inactive)
74 | c1ccc(CCCN2CCN(c3ccccc3)CC2)cc1 | 7.15% (inactive)
75 | CCN(CC)c1ccc(NC(=S)Nc2ccc(F)cc2)cc1 | 5.29% (inactive)
76 | CC(C)Oc1ccc(/C(O)=C2/C(=O)C(=O)N(CCN3CCNCC3)C2c2cccc([N+](=O)[O-])c2)cc1 (centres undefined) | 6.36% (inactive)
77 | CCOC(=O)Cc1csc(N(C)C)n1 | 10.1% (inactive)
78 | CCOC(=O)c1cc(C#N)c(SCC(=O)c2cc(C#N)c(SC)nc2C)[nH]c1=O | 15.6% (active)
79 | CN1C/C(=C\c2ccc(N3CCOCC3)cc2)C(=O)/C(=C/c2ccc(N3CCOCC3)cc2)C1 | 11.8% (active)
80 | O=C(CO/N=C/c1ccccc1OC(F)F)NCc1cccs1 | 70.3% (active)
81 | CC[N+](C)(C)c1cccc(O)c1 | 3.39% (inactive)
82 | CC(=O)[C@H]1[C@H](C#N)C[C@H]2[C@@H]3CC=C4C[C@@H](O)CC[C@]4(C)[C@H]3CC[C@@]21C | 45.3% (active)
83 | COC(=O)C[n+]1cccc2ccccc21 | 212% (active)
84 | CCOC(=O)CCc1c(C)nc(-n2[nH]c(C)c(CCO)c2=O)[nH]c1=O | 6.36% (inactive)
85 | CC(=O)N1CCN(S(=O)(=O)c2cccc(C(=O)NNC(=O)c3ccc(Br)cc3)c2)CC1 | 7.22% (inactive)
86 | C(=N\Nc1nnnn1-c1ccccc1)/c1ccncc1 | 6.05% (inactive)
87 | C/C(=N\NC(=O)c1ccccc1)c1ccc(NC(=O)c2cccs2)cc1 | 3.16% (inactive)
88 | COc1ccc(OCCNC(=O)c2ccc(C)cc2)cc1 | 28.4% (active)
89 | CC1=C/C(=C\C=C(C#N)C#N)N(C)c2ccccc21 | 8.37% (inactive)
90 | O=C(Cc1ccc(NC(=O)C2CCCN(C(=O)C3CCCCC3)C2)cc1)Nc1cccc(C(=O)N2CCCC2)c1 (centres undefined) | 13.2% (active)
91 | Cc1ccc(NC(=O)/C(C#N)=C/c2ccc(C)s2)c(C)c1 | -3.42% (inactive)
92 | O=C(O)C1CCC(CNCc2ccccc2Cl)CC1 (centres undefined) | 10.5% (inactive)
93 | Cc1nc2ccccc2n2c(O)c(CC(=O)O)cc12 | 15.2% (active)
94 | O=[N+]([O-])c1ccc(N2N=C(c3ccccc3)CC2c2ccccc2O)cc1 (centres undefined) | 127% (active)
